A short description of experiment [1]: Activity of CMY-2 by spectrophotometry. In a few lines: (§1)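 CMY β-lactamases purified from sonicated, ultracentrifuge-clarified extracts of E. coli DH5α clones (pB-cmy36, pB-cmy2) by Q- then S-Sepharose ion exchange (>90% pure by SDS-PAGE); steady-state hydrolysis kinetics measured spectrophotometrically, CMY-2 run in parallel.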
Experiment [2] can be described thus: Ratio of Kcat to Km of CMY-2 by spectrophotometry. The method, boiled down:
as §1

This passage reports Km, kcat and kcat/Km results from ChEMBL document CHEMBL1629653, “CMY-31 and CMY-36 cephalosporinases encoded by ColE1-like plasmids” (Antimicrob Agents Chemother, 2009).

Each structure is given as a SMILES string. Where only a bound is given, the exact number is not on record here.

Consider `O=C(Cc1cccs1)N[C@@H]1C(=O)N2C(C(=O)[O-])=C(C[n+]3ccccc3)CS[C@H]12`, for which, in experiment [1], the Km worked out at 120 µM and the kcat came out at 300 s⁻¹. Further, in experiment [2], the kcat/Km is 2.5e+06 M⁻¹ s⁻¹.
For the compound `O=C(Cc1cccs1)N[C@@H]1C(=O)N2C(C(=O)O)=C(/C=C/c3ccc([N+](=O)[O-])cc3[N+](=O)[O-])CS[C@H]12`, in experiment [1], the Michaelis constant (Km) is 10 µM and the kcat worked out at 980 s⁻¹. For the same compound, the specificity constant (kcat/Km) in experiment [2] was found to be 9.8e+07 M⁻¹ s⁻¹.
Turning to `CC1(C)S[C@@H]2[C@H](NC(=O)Cc3ccccc3)C(=O)N2[C@H]1C(=O)O`, in experiment [1], the Km was 0.4 µM and the kcat is 10 s⁻¹. The kcat/Km in experiment [2] is 2.5e+07 M⁻¹ s⁻¹.
On to `CO/N=C(\C(=O)N[C@@H]1C(=O)N2C(C(=O)O)=C(COC(C)=O)CS[C@H]12)c1csc(N)n1`, for which, in experiment [1], the kcat is less than 0.01 s⁻¹.

As usually defined, the Km is the substrate concentration at which the rate is half of its maximum. Broadly, the kcat is the number of substrate molecules converted per active site and unit of time at saturation. For orientation: kcat/Km means the second-order rate constant that governs catalysis at low substrate concentration.
